Experimental data published in publication PMC7551138 (Alzheimer's & Dementia : Translational Research & Clinical …, 2020).

Experiments:
healthy elderly subjects [1] = assay: Visual analogue scales; type: in vivo, human; details: 22 mg b.i.d. intranasal 7 days; vs placebo, mean (confidence interval)
How it was run: (§1)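 NeuroCart tests were repeated over time during the 7-day b.i.d. intranasal dosing: eye movements, N-back with 3 working-memory-load conditions, pharmaco-EEG, and 100-mm VAS (Bond and Lader mood/alertness/calmness; nausea). In the 22 mg cohort, EEG at 30 min and 3 h post-dose was dropped. Analysis was mixed-model ANOVA (treatment, time, treatment×time fixed; subject random; baseline covariate), giving LSM difference versus placebo with CI.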

healthy elderly subjects [2] = assay: N‐back test; type: in vivo, human; details: vs placebo, mean (confidence interval)
How it was run: as §1

healthy elderly subjects [3] = assay: Visual verbal learning test; type: in vivo, human; details: for VVLT Delayed word recall correct / VVLT Delayed word recognition RT correct / VVLT Delayed word recognition correct / VVLT Word recall correct 1 / VVLT Word recall correct 2 / VVLT Word recall correct 3: vs placebo, mean (confidence interval)
How it was run: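 Thirty words were shown repeatedly, with immediate recall after each presentation. After 30 min, delayed recall and recognition among distractor words were tested. This test was not repeated within a day. Analysis was mixed-model ANOVA (treatment, day, treatment×day fixed; subject random), giving LSM difference versus placebo with CI.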

healthy elderly subjects [4] = assay: Pharmaco‐electroencephalography; type: in vivo, human; details: for EEG Delta Fz‐Cz closed (uV^2/Hz) / EEG Delta Fz‐Cz open (uV^2/Hz) / EEG Delta Pz‐O1 closed (uV^2/Hz) / EEG Delta Pz‐O1 open (uV^2/Hz) / EEG Delta Pz‐O2 closed (uV^2/Hz) / EEG Delta Pz‐O2 open (uV^2/Hz): vs placebo, mean (confidence interval)
How it was run: as §1

healthy elderly subjects [5] = assay: PK‐PD analysis, nonlinear mixed‐effect modeling of adaptive tracking; type: in vivo, human
How it was run: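 Nonlinear mixed-effects PK-PD modelling used plasma and CSF data from this study plus earlier first-in-human data. Oral comparator data were dose-corrected. […] models linked plasma concentration of the active cleavage product to adaptive tracking, testing direct-effect, turnover and effect-compartment forms. Inter-individual and inter-occasion variability were assessed. Covariates were added stepwise at p<0.01, then removed by backward elimination at p<0.001. Emax and EC50 (mg/L) are given with 95% CI.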

[6] = intranasal 20.0 mg/kg; cited from earlier work
[7] = cited from earlier work
[8] = 5.5 mg b.i.d. intranasal 7 days

## COc1ccc2c3c1O[C@H]1C[C@@H](OC(=O)c4ccccc4)C=C[C@@]31CCN(C)C2 [Gln‐1062]
Healthy elderly subjects [1]
  VAS Mood: −0.68 (−3.66, 2.29) P = 0.6455 mm
Healthy elderly subjects [2]; [8]
  N‐back corr‐incorr/total 1: 0.026 (−0.026, 0.078) P = 0.3186
  N‐back corr‐incorr/total 2: −0.002 (−0.068, 0.064) P = 0.9575
  N‐back mean RT 2 back: −45.6 (−99.3, 8.2) P = 0.0944 msec
Healthy elderly subjects [2]; 11 mg b.i.d. intranasal 7 days
  N‐back corr‐incorr/total 1: 0.027 (−0.023, 0.076) P = 0.2811
  N‐back corr‐incorr/total 2: −0.016 (−0.081, 0.049) P = 0.6231
  N‐back mean RT 1 back: 6.1 (−39.6, 51.8) P = 0.7893 msec
Healthy elderly subjects [2]; 22 mg b.i.d. intranasal 7 days
  N‐back corr‐incorr/total 1: 0.020 (−0.029, 0.069) P = 0.4242
  N‐back corr‐incorr/total 2: 0.036 (−0.028, 0.099) P = 0.2661
  N‐back mean RT 1 back: −24.4 (−67.1, 18.3) P = 0.2558 msec
  N‐back mean RT 2 back: −71.4 (−126.4,−16.3) P = 0.0123 msec
Healthy elderly subjects [3]; [8]
  VVLT Delayed word recall correct: 0.36 (−2.02, 2.73) P = 0.7624
  VVLT Delayed word recognition RT correct: −49.93 (−166.97, 67.10) P = 0.3944 msec
  VVLT Delayed word recognition correct: −2.60 (−6.60, 1.40) P = 0.1967
  VVLT Word recall correct 1: 0.36 (−1.31, 2.03) P = 0.6635
  VVLT Word recall correct 2: −0.45 (−2.44, 1.55) P = 0.6545
  VVLT Word recall correct 3: −0.12 (−2.42, 2.17) P = 0.9136
Healthy elderly subjects [3]; 11 mg b.i.d. intranasal 7 days
  VVLT Delayed word recall correct: −0.73 (−3.15, 1.70) P = 0.5486
  VVLT Delayed word recognition RT correct: −30.91 (−150.24, 88.41) P = 0.6041 msec
  VVLT Delayed word recognition correct: −2.19 (−6.24, 1.87) P = 0.2825
  VVLT Word recall correct 1: 0.62 (−1.07, 2.32) P = 0.4608
  VVLT Word recall correct 2: −0.63 (−2.65, 1.40) P = 0.5370
  VVLT Word recall correct 3: −0.89 (−3.23, 1.44) P = 0.4444
Healthy elderly subjects [3]; 22 mg b.i.d. intranasal 7 days
  VVLT Delayed word recall correct: 0.48 (−1.89, 2.86) P = 0.6838
  VVLT Delayed word recognition RT correct: −120.03 (−237.07,−3.00) P = 0.0447 msec
  VVLT Delayed word recognition correct: −0.43 (−4.43, 3.57) P = 0.8291
  VVLT Word recall correct 1: −0.12 (−1.79, 1.54) P = 0.8816
  VVLT Word recall correct 2: −0.01 (−2.00, 1.99) P = 0.9959
  VVLT Word recall correct 3: 0.99 (−1.30, 3.29) P = 0.3883
Healthy elderly subjects [3]; compared with placebo
  effects on VVLT, eye movements and VAS mood, calmness, alertness and nausea: No significant and consistent effects
Healthy elderly subjects [4]; [8]
  EEG Delta Fz‐Cz closed (uV^2/Hz): −1.8% (−30.4%, 38.5%) P = 0.9140
  EEG Delta Fz‐Cz open (uV^2/Hz): −13.6% (−35.0%, 14.8%) P = 0.3010
  EEG Delta Pz‐O1 closed (uV^2/Hz): −3.1% (−36.1%, 46.9%) P = 0.8765
  EEG Delta Pz‐O1 open (uV^2/Hz): −12.9% (−39.4%, 25.1%) P = 0.4391
  EEG Delta Pz‐O2 closed (uV^2/Hz): −13.4% (−39.2%, 23.5%) P = 0.4151
  EEG Delta Pz‐O2 open (uV^2/Hz): 3.1% (−23.8%, 39.4%) P = 0.8382
Healthy elderly subjects [4]; 11 mg b.i.d. intranasal 7 days
  EEG Delta Fz‐Cz closed (uV^2/Hz): −14.8% (−37.6%, 16.4%) P = 0.3023
  EEG Delta Fz‐Cz open (uV^2/Hz): −2.5% (−25.2%, 27.0%) P = 0.8435
  EEG Delta Pz‐O1 closed (uV^2/Hz): −12.4% (−41.5%, 31.2%) P = 0.5079
  EEG Delta Pz‐O1 open (uV^2/Hz): −5.4% (−33.6%, 34.6%) P = 0.7474
  EEG Delta Pz‐O2 closed (uV^2/Hz): −0.4% (−28.5%, 38.7%) P = 0.9799
  EEG Delta Pz‐O2 open (uV^2/Hz): 3.7% (−21.2%, 36.6%) P = 0.7851
Healthy elderly subjects [4]; 22 mg
  EEG delta power at the frontal and parietal locations: significantly decreased
Healthy elderly subjects [4]; 22 mg b.i.d. intranasal 7 days
  EEG Delta Fz‐Cz closed (uV^2/Hz): −19.8% (−35.7%,−0.1%) P = 0.0495
  EEG Delta Fz‐Cz open (uV^2/Hz): −30.1% (−48.3%,−5.3%) P = 0.0235
  EEG Delta Pz‐O1 closed (uV^2/Hz): −27.4% (−46.1%,−2.1%) P = 0.0369
  EEG Delta Pz‐O1 open (uV^2/Hz): −29.1% (−45.3%,−8.0%) P = 0.0126
  EEG Delta Pz‐O2 closed (uV^2/Hz): −21.5% (−35.1%, −5.0%) P = 0.0154
  EEG Delta Pz‐O2 open (uV^2/Hz): −16.5% (−33.4%, 4.8%) P = 0.1128
Healthy elderly subjects [5]; direct effect model on galantamine plasma concentration, 95% CI 1.15–5.90
  maximum increase (Emax) of adaptive tracking: 1.91
Healthy elderly subjects [5]; galantamine plasma concentration, direct effect model, by drug dosed
  concentration resulting in half of the maximum (EC50), adaptive tracking: 0.0231 mg/L
[6]
  blood‐to‐brain ratio: 10.2 mg/kg
[7]; 22 mg
  tolerability compared with 16 mg oral galantamine and other ChEIs: better tolerated
[7]; 5.5, 11, 22, 33 and 44 mg
  sustained attention (adaptive tracking) and verbal memory (VVLT): dose‐dependent improvements
